# An excerpt weighted towards active compounds, which were near 3.5% of everything screened.
# MrgX1 PAM: allosterically activates human MrgX1 receptor signaling; B-score at 10 µM; AID 588675; Q96LB2; 310,000 tested, 0.63% active; MrgX1-HEK293, Fluo-4 calcium flux, FDSS; hits give high values;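 active = plate-corrected calcium response at least 3 library SD above typical, normal starting fluorescence, not activating the receptor alone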;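 also: compound read alongside a low EC10 to EC30 dose of BAM8-22 agonist; peak minus trough fluorescence over baseline measured at the second addition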
# Target sequence (Q96LB2 whole entry, looked up): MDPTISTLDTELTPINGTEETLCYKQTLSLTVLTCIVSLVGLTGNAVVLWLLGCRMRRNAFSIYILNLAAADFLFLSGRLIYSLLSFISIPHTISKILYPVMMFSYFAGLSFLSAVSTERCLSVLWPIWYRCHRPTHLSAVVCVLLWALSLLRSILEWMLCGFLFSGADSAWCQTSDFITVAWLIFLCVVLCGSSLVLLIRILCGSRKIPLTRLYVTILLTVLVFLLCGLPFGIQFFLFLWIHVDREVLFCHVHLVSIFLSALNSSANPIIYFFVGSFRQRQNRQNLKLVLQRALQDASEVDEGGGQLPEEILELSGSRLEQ
# RGS4 inh: inhibitors of human RGS4 | HEK293 M3R/RGS4 inducible, Fluo-4 calcium flux; hits give high values; triggered by carbachol at its EC20 | P49798 | B-score at 10 µM | 310,000 tested, 0.45% active;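 active = B-score, a plate-corrected calcium signal, over three deviations above library mean, with baseline fluorescence within five deviations of library mean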;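 also: RGS4 expression induced by doxycycline in cells with stable M3 receptor; B-score is computed from the integrated fluorescence ratio over baseline after carbachol; higher B-score means a larger calcium signal and so more RGS4 inhibition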
# Target sequence (P49798 whole entry, looked up): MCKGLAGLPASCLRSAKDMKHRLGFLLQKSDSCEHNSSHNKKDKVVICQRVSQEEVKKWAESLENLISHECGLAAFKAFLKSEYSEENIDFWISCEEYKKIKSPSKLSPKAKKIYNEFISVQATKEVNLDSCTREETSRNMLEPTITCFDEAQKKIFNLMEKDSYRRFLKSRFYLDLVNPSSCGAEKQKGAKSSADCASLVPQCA
# MrgX1 antagonist: blocks BAM8-22 activation of human MrgX1 receptor | Q96LB2 | B-score at 10 µM | 310,000 tested, 1.3% active | MRGX1-HEK293 calcium flux, Fluo-4, BAM8-22 antagonism; hits give low values;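 active = calcium-response B-score plate-corrected more than 3 library SD below zero, starting fluorescence within 5 deviations, no agonist response on first addition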;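 also: peak minus trough fluorescence over baseline after final BAM8-22 challenge near maximal dose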
# RGS4 pot: RGS4 potentiation or activation. B-score at 10 µM. 310,000 tested, 0.92% active. HEK293 M3R/inducible RGS4, carbachol calcium flux Fluo4; hits give low values;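 active = B-score of the integrated calcium signal more than 4 SD below the library mean, with starting fluorescence not abnormally high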;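 also: negative B-score means reduced calcium response which marks RGS4 activation or potentiation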
#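 test system = HEK293 cells with stable M3R and inducible RGS4 | schedule = recording 10 s baseline at 1 Hz, 100 s post-agonist | technique = Fluo4-AM (2 µM) calcium-flux fluorescence, kinetic read | measure = Agonist-evoked peak-minus-minimum fluorescence over baseline, integrated ratio, B score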
# MrgX1 agonist: activates human MrgX1 receptor signaling. Q96LB2. MrgX1-HEK293 cells, Fluo-4 calcium fluorescence, agonist mode; hits give high values. B-score at 10 µM. 310,000 tested, 0.44% active. AID 588627;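 active = calcium response B-score plate-corrected fluorescence ratio at least 3 library SD, with starting fluorescence B-score inside 5 SD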
#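 System – MrgX1-expressing HEK293 cells · Incubation – cells plated overnight, dye loaded 0.5 h 37 °C, 0.5 h room temperature · Technique – kinetic Fluo-4 NW fluorescence of intracellular calcium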
# RGS4 inh valid: validation of RGS4 inhibitors; 1,700 tested, 65% active; AID 492999; calcium response, % at 10 µM; HEK293 M3R/RGS4, carbachol calcium Fluo-4 fluorescence; carbachol added at its EC20; 0 = buffer wells, 100 = carbachol control; shares compounds with RGS4 inh;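 active = duplicate-averaged calcium response above the buffer-only control mean plus 5 SD of those controls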;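 also: integrated fluorescence ratio F max minus min over baseline F0; higher response in RGS4-induced cells means RGS4 inhibition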
# RGS4 uninduced: counter-screen for RGS4 inhibitors: effect in non-induced cells. shares compounds with RGS4 inh. HEK293 M3R non-induced, carbachol calcium Fluo-4; submaximal (EC20) carbachol stimulus; buffer wells 0%, carbachol control wells 100%. activity (percent), % at 10 µM. 1,900 tested, 20% active; call rule not given here;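 also: RGS4 induction absent so cells express M3R without RGS4; higher means more calcium signal and flags a non-specific hit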
# RGS4 inh ctr2: second counter-screen for RGS4 inhibitors: non-induced cells without carbachol. shares compounds with RGS4 inh. HEK293 M3R/RGS4 non-induced, Fluo-4 calcium, no carbachol; normalised: buffer wells 0%, carbachol wells 100%. calcium response (agonist-mode artifact), % at 10 µM. 1,900 tested, 22% active. AID 493001;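 active = duplicate-averaged calcium rise in uninduced cells above buffer wells' mean plus 5 SD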
# Starred values were filed as active, the others as inactive; i = inactive; nt = not tested or not shown.
SMILES,MrgX1 PAM,RGS4 inh,MrgX1 antagonist,RGS4 pot,MrgX1 agonist,RGS4 inh valid,RGS4 uninduced,RGS4 inh ctr2
Cc1c(C=N)c(O)n(C)c(=O)c1C#N,i,i,i,i,i,nt,nt,nt
Cc1sc2nc(CN(Cc3cccs3)C(=O)NC3CCCCC3)[nH]c(=O)c2c1C,i,i,i,i,i,nt,i,i
CCn1c2ccccc2c2cc(NC(=O)CSc3nnc(-c4cccc(OC)c4)n3N)ccc21,i,i,i,i,i,nt,i,i
CCCCC1=CC2=C(c3ccco3)C(=O)C(C)(OC(=O)c3ccc(OC)cc3)C(=O)C2=CN1c1ccccc1 (stereo not drawn),i,i,i,i,i,nt,i,i
COCCNC(=S)N(CCO)Cc1cc2cc3c(cc2[nH]c1=O)OCO3,i,i,i,i,i,i,i,i
COc1ccccc1CC(NC(C)=O)C(=O)NC1CCN(S(=O)(=O)c2ccccc2)CC1 (stereo not drawn),nt,5.71*,nt,i,nt,i,i,i
Cc1cc(N2CCN(c3ccccc3Cl)CC2)n2cc(-c3ccccc3)nc2n1,i,5.95*,i,i,i,27.5%*,i,i
CC(=O)c1cc(CC=C(C)C)c(O)c(CC=C(C)C)c1O,i,i,i,i,i,nt,nt,nt
C[N+]1=C(/C=C/Nc2ccccc2Cl)C(C)(C)c2ccccc21,i,i,i,i,i,nt,nt,nt
C=CCOc1ccccc1CNCCc1ccc(S(N)(=O)=O)cc1,i,i,i,i,i,nt,nt,nt
Cc1cc(Br)cc(C=Nc2ccc(N3CCOCC3)cc2)c1O,i,5.82*,i,i,i,21.0%*,40.0%*,168.0%*
CC(=O)Nc1ccc(S(=O)(=O)Nc2nc3ccccc3nc2Nc2cccc(O)c2)cc1,i,i,i,i,i,nt,nt,nt
Cc1nc(Nc2nc3ccccc3o2)nc(C)c1C(=O)Nc1ccc(F)cc1,i,4.72*,i,i,i,7.0%*,i,i
C=CCn1nc([N+](=O)[O-])nc1Sc1cccc2cccnc12,i,6.15*,i,i,i,30.5%*,i,i
Nc1nonc1C(=O)NCCNCc1cc(Br)ccc1OCc1ccccc1F,i,i,i,i,i,nt,nt,nt
COc1cc(NS(=O)(=O)c2ccc(Nc3nc(-c4ccccc4)cs3)cc2)nc(OC)n1,i,7.96*,i,i,i,18.5%*,i,i
O=C(OCn1ncc(Br)c(Br)c1=O)c1ccc(F)cc1,i,13.5*,i,i,i,23.5%*,i,i
Cc1ccc(S(=O)(=O)N2CCN(C(=O)C3=COCCO3)CC2)cc1C,i,i,i,i,i,nt,nt,nt
COc1ccc2nc(-c3ccco3)c(-c3ccco3)nc2c1,i,5.82*,i,i,i,i,i,31.5%*
O=C(CSc1nnc(CNC(=O)c2ccco2)o1)Nc1cccc(Cl)c1,i,i,i,i,i,nt,nt,nt
Cc1ccc(S(=O)(=O)NCCn2cnc([N+](=O)[O-])n2)cc1,i,i,i,i,i,nt,nt,nt
C=CCN1C(=O)/C(=C/c2ccc(-c3ccc(F)cc3)o2)SC1=S,i,14.3*,-5.6*,i,i,33.5%*,i,59.5%*
Cc1ccc(NC(=O)C(=O)Nc2ccc(C)cn2)nc1,i,i,i,i,i,nt,nt,nt
Cc1ccccc1C1CC(c2cccs2)Nc2nnnn21 (stereo not drawn),i,i,i,i,i,nt,nt,nt
COc1cc(OC)cc(C(=O)NCCCNC(=O)c2ccccn2)c1,i,i,i,i,i,nt,nt,nt
SMILES,MrgX1 PAM,RGS4 inh,MrgX1 antagonist,RGS4 pot,MrgX1 agonist,RGS4 inh valid,RGS4 uninduced,RGS4 inh ctr2
CC(=O)Nc1ccc(Nc2cc(C)nc3c(-c4ccc(Cl)cc4)cnn23)cc1,i,i,i,i,i,nt,nt,nt
CCc1ccccc1N(CC(=O)N1CCc2ccccc2C1)S(C)(=O)=O,i,i,i,i,i,nt,nt,nt
CCn1c(=O)c2c(n3c(=S)[nH]nc13)-c1ccccc1CC21CCCCC1,i,8.34*,i,i,i,45.5%*,57.0%*,i
COc1ccc(C(=O)C2CCCN(C(=O)c3ccc4nccnc4c3)C2)c(C)c1 (stereo not drawn),i,i,i,i,i,nt,nt,nt
NS(=O)(=O)c1ccc(CCNC(=O)NC23CC4CC(CC(C4)C2)C3)cc1,i,i,i,i,i,nt,nt,nt
Cc1ccc(SCc2[nH]nc3c2C2(C(=O)Nc4ccc([N+](=O)[O-])cc42)C(C#N)=C(N)O3)cc1 (stereo not drawn),i,6.07*,i,i,i,i,i,i
O=C1C2(CCCC13COC(c1ccc(O)cc1)OC3)COC(c1ccc(O)cc1)OC2 (stereo not drawn),i,i,i,i,i,nt,nt,nt
O=C(Oc1ccc(Cl)c2cccnc12)c1cccc([N+](=O)[O-])c1,i,4.71*,i,i,i,25.0%*,i,i
COc1ccccc1CNC(=O)COC(=O)CSc1ccc(F)cc1,i,i,i,i,i,nt,nt,nt
CCn1ccc(C(=O)Nc2ccccc2SC)n1,i,i,i,i,i,nt,nt,nt
CC1=CC(C)(C)N2C(=O)C3(C(C#N)=C(N)Oc4cc(O)ccc43)c3c(C)c(C)cc1c32 (stereo not drawn),i,5.94*,i,i,i,29.0%*,i,i
Cc1ccc(/C=C/C(=O)c2ccccc(=O)c2O)c(C)c1,i,i,i,i,i,nt,i,34.0%*

# Compound activity as filed in PubChem.
